The record followed here is ChEMBL document CHEMBL1150829, “Novel cytotoxic 4-phenylfuranocoumarins from Calophyllum dispar” (2001).

Assay [1] has as its system KB. The experiment in a line: Cytotoxicity against human KB cells after 72 hrs by neutral red staining. Format: functional. The note with it: read-out: ED50 (the source's name). The procedure, abridged:
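Human nasopharyngeal carcinoma KB cells exposed in triplicate to five concentrations (50 to 0.01 µg/mL) of pure compound, or none, for 72 h at 37 °C. Living cells stained with neutral red and optical density read at 540 nm. ED50 is the concentration inhibiting cell growth to 50% of control.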

Assay [2] has as its system KB. The experiment in a line: Growth inhibition of human KB cells at 5 to 6 ug/mL after 72 hrs by neutral red staining. The format is functional.

In brackets after ≈: the same amount, converted by molar mass.

For the compound `C=C(C)[C@@H]1Cc2c(c(C(=O)CC(C)C)c(O)c3c(-c4ccccc4)cc(=O)oc23)O1`, in assay [1], the EC50 came to 40 µg/mL (≈ 98.9 µM).

In turn, `CCCC(=O)c1c(O)c2c(c3c(-c4ccccc4)cc(=O)oc13)O[C@H](C(C)(C)O)C2` returned an Inhibition in assay [2] of 50%. For `CCCC(=O)c1c2c(c3oc(=O)cc(-c4ccccc4)c3c1O)C[C@@H](C(C)(C)O)O2`, in assay [1], the EC50 amounted to 6 µg/mL (≈ 14.7 µM). On the same count and under the same terms, the figure for `CC(C)CC(=O)c1c2c(c3oc(=O)cc(-c4ccccc4)c3c1O)C[C@@H](C(C)(C)O)O2` [CYCLOMAMMEISIN] is 6 µg/mL (≈ 14.2 µM); for `COc1cccc2c1C(=O)c1c(O)c3c(c(O)c1C2=O)C[C@@](O)(C(=O)CO)C[C@@H]3O[C@H]1C[C@H](N)[C@H](O)[C@H](C)O1` [DOXORUBICIN] it is 0.058 µg/mL (≈ 0.107 µM); for `CCC(C)C(=O)c1c2c(c3oc(=O)cc(-c4ccccc4)c3c1O)C[C@@H](C(C)(C)O)O2` (stereo not given in full) it is 5 µg/mL (≈ 11.8 µM).

As for `CC(C)CC(=O)c1c(O)c2c(c3c(-c4ccccc4)cc(=O)oc13)O[C@H](C(C)(C)O)C2`, the EC50 in assay [1] was found to be 9 µg/mL (≈ 21.3 µM). The Inhibition in assay [2] is reported as 50%. For the compound `CCC(C)C(=O)c1c(O)c2c(c3c(-c4ccccc4)cc(=O)oc13)O[C@H](C(C)(C)O)C2` (stereo not given in full), in assay [1], the EC50 was found to be 15 µg/mL (≈ 35.5 µM). In assay [2], the Inhibition is given as 50%.

The Inhibition is the percentage by which the read-out fell short of the control. Read a low Inhibition as a response near the control.
